# Measurements gathered from unrelated publications.
# Lines come from different studies, so protocols differ.
# Target: TRAF2 and NCK-interacting protein kinase (TNIK, Homo sapiens, UniProt Q9UKE5)
SMILES,read-out,action,method,tested at,quantity,result
Cn1c2c(Cl)c(Cl)ccc2c2cc(N)[nH]c(=O)c21,thermal stability,,DSF,10 µM,ΔTm,0.1 °C
COc1ccc2cc(OCC3(C(=O)O)CN(C(=O)c4ccc(F)cc4)C3)ccc2c1,cell-free assay,,competition with immobilised ligand,1 µM,remaining binding,61%
O=C(CSc1nc2nccnc2c(=O)n1CCc1ccccc1)Nc1nccs1,enzyme activity,inhibitor,,10 µM,inhibition,-4%
O=C(O)[C@H]1[C@H](Cn2nnc3ccccc3c2=O)CC[C@@H]1C(=O)c1ccc(OCCC2CCOCC2)cc1,cell-free assay,,competition with immobilised ligand,1 µM,remaining binding,84%
N#CC1c2c([nH]c3c(Cl)c(Cl)ccc23)C(=O)NC12CCCCC2 (racemic),thermal stability,,DSF,10 µM,ΔTm,0 °C
CC(C)(O)[C@H]1CC[C@H](Nc2ccc3ncc(-c4cccc(C(F)(F)F)c4)n3n2)CC1,enzyme activity,inhibitor,,1 µM,remaining activity,96.9%
CO[C@@H](C)c1c(Nc2ccc([C@@H](N(C)C(=O)C3CCS(=O)(=O)CC3)C(F)(F)F)cc2)cnc2cc(Cl)nn12,cell-free assay,,competition with immobilised ligand,1 µM,remaining binding,100%
Cn1cnc(Br)c1C1=CN(c2ncnc3[nH]cnc23)CCS1,enzyme activity,inhibitor,radiometric,2 µM,inhibition,88.7%
CCCCNc1ncc2c(-c3ccc(F)cc3)nn(C[C@H]3CC[C@H](N)CC3)c2n1,target engagement in cells,inhibitor,chemoproteomics,20 mM,inhibition,62.6%
Cn1c2c(c3ccc(Cl)c(Cl)c31)C(C#N)C1(CCNCC1)NC2=O (racemic),thermal stability,,DSF,10 µM,ΔTm,-0.1 °C
COc1cc(Cl)c(C(=O)N[C@@H](CN[C@H]2CC[C@@H](N)CC2)Cc2ccc(C#N)cc2)cc1-c1ccc(CN[C@H](C)c2ccc(C)cc2)o1,enzyme activity,inhibitor,,1 µM,remaining activity,100%
Cn1c2c(c3ccc(Cl)c(Cl)c31)C(C#N)C1(CCOCC1)NC2=O (stereo not drawn),thermal stability,,DSF,10 µM,ΔTm,-0.1 °C
Cn1cc(Cl)c2c(Oc3c(F)cc(Nc4cc(Cl)nc(N)n4)cc3F)ccnc21,cell-free assay,,competition with immobilised ligand,0.1 µM,remaining binding,96%
COc1cccc2c(NCc3ccccc3)nc(-n3c(N)nc4ccccc43)nc12,target engagement in cells,inhibitor,chemoproteomics,20 mM,inhibition,3.5%
CNC(=O)c1cc2c(Oc3ccc(NC(=O)C4(C(=O)Nc5ccc(F)cc5)CC4)cc3)ccnc2cc1OC,enzyme activity,inhibitor,radiometric,1 µM,inhibition,73%
C=CC(=O)Nc1cc(Nc2nccc(Nc3cc(Cl)c(F)cc3C(C)(C)O)n2)c(OC)cc1N1CC[C@@H](N(C)C)C1,enzyme activity,inhibitor,,1 µM,inhibition,47%
CN(C)c1ncnc(-c2ccc3nc(Nc4cc(CN5CCN(C(=O)CC(F)(F)F)CC5)ccn4)[nH]c3c2)c1Cl,cell-free assay,,competition with immobilised ligand,1 µM,remaining binding,53%
Cn1c2c(c3ccccc31)C(C#N)C(C)(C)NC2=O (stereo not drawn),thermal stability,,DSF,10 µM,ΔTm,-0.1 °C
O=C(Nc1cnn(-c2csc(C(=O)NC3COC3)c2)c1)Nc1c(F)cccc1Cl,enzyme activity,inhibitor,,5 µM,remaining activity,84.3%
Cn1c2c(c3ccc(Cl)c(Cl)c31)C(C#N)C1(CCCCC1)NC2=O (racemic),thermal stability,,DSF,10 µM,ΔTm,0 °C
CCCCN(CCCC)C(=O)CN1C[C@@H](c2cc(OC)c3c(c2)OCO3)[C@H](C(=O)O)[C@H]1CC(C)(C)CCC,cell-free assay,,competition with immobilised ligand,1 µM,remaining binding,86%
